Source: PubChem BioAssay
VLA-4 inh = inhibition in a human VLA-4 binding assay. P13612. VLA-4 expressing cells, ligand binding flow cytometry. inhibition, % (about 7 µM as worked out from the volumes in the protocol). 330,000 compounds, 0.2% hits; in the data active means inhibition above about 50%
Platelet DG rel = platelet dense granule release activity. AID 1663. 300,000 compounds, 0.22% hits. inhibition, %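 (compounds screened at 7.5 µM in platelet-rich plasma)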. human platelet-rich plasma, SFLLRN dense granule ATP release, luminescence;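 active means mean replicate score, as percent of positive control, at or above 50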
Rce1 inh = inhibitors of yeast Ras-converting enzyme | Q03530 | yeast membranes, quenched prenylated peptide cleavage fluorescence | calls only | 290,000 compounds, 0.27% hits | AID 2563;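 active means fall in fluorescence gain of 50% or more versus controls, with final raw signal at or below 3038400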;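 further: plate controls were neutral control wells for no effect and wells lacking membranes for full effect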
TAAR1 ag = human TAAR1 agonism. Q96RJ0. CHO RD-HGA16 TAAR1, Fluo-8 calcium fluorescence; vehicle wells 0%, saturating PEA agonist 100%. activation, % at 3 µM. 360,000 compounds, 0.99% hits;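 active means activation above the mean activation of all test compounds in the run plus 3 SD, cut at about 38% in these data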
Target sequence (Q96RJ0 whole entry, looked up): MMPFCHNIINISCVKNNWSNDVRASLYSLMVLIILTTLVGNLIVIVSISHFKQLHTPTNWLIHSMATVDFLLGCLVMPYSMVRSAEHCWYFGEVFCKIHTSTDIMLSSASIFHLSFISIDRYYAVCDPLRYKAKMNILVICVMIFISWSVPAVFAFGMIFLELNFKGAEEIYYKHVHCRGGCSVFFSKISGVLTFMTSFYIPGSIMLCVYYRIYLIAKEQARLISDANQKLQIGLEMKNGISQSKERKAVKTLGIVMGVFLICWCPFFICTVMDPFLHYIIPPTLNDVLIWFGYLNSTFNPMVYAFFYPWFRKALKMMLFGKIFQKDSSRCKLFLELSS
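test system = CHO RD-HGA16 cells carrying human TAAR1 plus Gα16 | schedule = 17-24 h seeding, 75 min 37 °C dye, 30 min RT | compound dosing = 3 µM single concentration | control set = DMSO and PEA EC100 | replicates = n 1 | signal = Fluo-8 fluorescence, 5 s baseline then 140 s kinetic read | measure = percent activation vs PEA EC100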
TAAR1 antagonist = antagonists of human TAAR1; Q96RJ0; CHO RD-HGA16 TAAR1, Fluo-8 calcium fluorescence, antagonist; inhibition, % at 3 µM; 360,000 compounds, 1.5% hits; AID 624466;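 active means inhibition above a per-plate cutoff, the mean inhibition of test compounds on that plate plus 3 SD, cut at about 49% in these data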;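 further: 0% = DMSO plus EC80 beta-PEA response and 100% = DMSO alone without agonist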
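Material: RD-HGA16 CHO cells with stable hTAAR1 and Gα16; Dosing: single nominal final test compound concentration of 3 µM; Schedule: seeding 17-24 h prior, 75-min 37 °C, 30-min RT dye loading; Detection: kinetic Fluo-8 calcium fluorescence measurement; Measure: % inhibition from peak post-agonist over basal fluorescence ratio; Benchmarks: vehicle and agonist controls.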
TAAR1 ag confirm = confirmation of human TAAR1 agonists. activation, % at 3 µM. shares compounds with TAAR1 ag. CHO RD-HGA16 TAAR1, Fluo-8 calcium fluorescence; scaled: DMSO 0%, maximal phenethylamine 100%. 2,400 compounds, 82% hits;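 active means activation above a cutoff set at the run's mean compound activation plus 3 SD, cut at about 39% in these data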
Ga16 nonsel ag = nonselective agonist in parental cells, TAAR1 agonist counter-screen. shares compounds with TAAR1 ag. CHO-Ga16 parental, Fluo-8 calcium fluorescence; normalized to maximal ATP response, DMSO zero. activation, % at 3 µM. 2,400 compounds, 50% hits;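 active means activation above the run cutoff, the mean activation over all tested wells plus 3 SD, cut at about 12% in these data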;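 further: 0% = DMSO wells and 100% = maximal ATP response on the peak over basal ratio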
TAAR1 desensitize = counter-screen for human TAAR1 agonists: agonists that desensitize TAAR1; shares compounds with TAAR1 ag; CHO RD-HGA16 hTAAR1, Fluo-8 calcium, beta-PEA response inhibition; inhibition, % at 3 µM; 2,400 compounds, 46% hits; AID 651951;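 active means inhibition above the run cutoff, the mean inhibition of all test compounds plus 3 SD, cut at about 49% in these data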;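 further: beta-PEA stimulus applied at its EC80; loss of beta-PEA calcium signal after compound pretreatment read as receptor desensitization; 0% = DMSO with beta-PEA at EC80 and 100% = DMSO alone without agonist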
Ga16 nonsel ant = counter-screen for TAAR1 agonists: nonselective Ga16 antagonists; shares compounds with TAAR1 ag; CHO-Ga16 ATP-induced calcium, Fluo-8 fluorescence; inhibition, % at 3 µM; 2,400 compounds, 39% hits; AID 651952;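 active means inhibition above the plate's mean compound inhibition plus 3 SD, computed per plate, cut at about 22% in these data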;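 further: 0% = EC80 ATP with DMSO and 100% = DMSO wells without ATP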
* = called active by the depositor; i = inactive; · = no result given. An excerpt weighted towards active compounds, which were near 2.6% of everything screened.

SMILES | VLA-4 inh | Platelet DG rel | Rce1 inh | TAAR1 ag | TAAR1 antagonist | TAAR1 ag confirm | Ga16 nonsel ag | TAAR1 desensitize | Ga16 nonsel ant
CSCCCc1cn([C@@H](CO)C(=O)NCCCCCCCCCCC(=O)N2CCNCC2)nn1 | 17 | -8 | i | 8 | 4 | · | · | · | ·
c1ccc(CN(CC2=NCCN2)c2ccccc2)cc1 | 38 | -2 | i | 66* | -3 | 92* | 3 | 67* | 12
Cc1cnc(NC(=O)CCCSc2nc3ccccc3s2)s1 | 4 | -11 | · | 53* | 61* | 9 | 2 | 2 | 4
N#Cc1c(NCCN)nc(-c2ccccc2)c2c1CCCC2 | -6 | -13 | i | 54* | -28 | 38* | 5 | 9 | 8
Cc1c(C(=O)NCCc2ccccc2)oc2ccc(S(=O)(=O)N3CCC4(CC3)OCCO4)cc12 | 8 | -4 | i | 93* | 77* | 92* | 12* | 89* | 36*
CC1CN(S(=O)(=O)c2cccc(C(=O)NCC(c3cccs3)N3CCOCC3)c2)CC(C)O1 (stereo not drawn) | · | · | · | 3 | -11 | · | · | · | ·
CCCn1c(SCC(=O)N2CCc3ccccc3C2)nc(O)cc1=O | -5 | · | · | · | · | · | 0 | · | 1
O=C(NCCNC(=O)c1ccc(-c2ccc(Cl)c(Cl)c2)o1)c1cnccn1 | -4 | 4 | i | 63* | 82* | 57* | 40* | 72* | 51*
CCOC(=O)c1ccc(Oc2cn[nH]c2-c2ccc(OCC(=O)NN)cc2O)cc1 | -1 | -10 | i | 86* | 35 | 47* | 17* | 27 | 21
Cc1nn(CCCC(=O)NCCc2ccccc2)c(=O)c2nccn12 | -21 | 8 | i | 44* | -34 | 66* | 3 | 6 | 7
Cc1ccc(-n2nnc3c(=O)n(CC(=O)NCc4ccccc4)cnc32)cc1 | -11 | 4 | i | 42* | -11 | 15 | 5 | -9 | 1
C=CCN1[C@@H](C)[C@H](c2ccccc2)Oc2cccc(NCCc3ccccc3)c2S1(=O)=O | · | · | · | 97* | 36 | 72* | 1 | 19 | 9
COc1ccc(-c2nc3ccc(C)cn3c2NCc2ccccc2)cc1SC1CCCCC1 | -5 | 17 | i | · | · | · | · | · | ·
CCOc1ccc(NC(=O)CN(C)C(=O)c2cc(-c3cccs3)nn2-c2ccccc2)cc1OCC | 11 | -4 | · | 0 | 27 | · | · | · | ·
CCc1ccc(OCC(=O)NNC(=O)C2CCN(c3ncnc4sc(C)c(C)c34)CC2)cc1 | 7 | 17 | i | 6 | 30 | · | · | · | ·
O=C(O)c1cc(O)ccc1NC(=O)C1CCCO1 (stereo not drawn) | 41 | 1 | · | 0 | 2 | · | · | · | ·
CCCCNC(=O)c1nc(-c2cccnc2OC)oc1-c1ccc(Cl)cc1 | · | · | · | 1 | -18 | · | · | · | ·
CC(CNC(=O)[C@H]1O[C@@H](n2cnc3c(=O)[nH]c(N)nc32)[C@H](O)[C@@H]1O)c1ccccc1 (stereo partly drawn) | · | · | · | 84* | 66* | 94* | 0 | 80* | -1
CCCCCCCCCCCCCCC(O)C[N+](C)(CCO)CCO (stereo not drawn) | · | · | · | 54* | 77* | 18 | 4 | 36 | 30*
Cc1ccc(O)c(CNCCNCc2cc(C)ccc2O)c1 | -1 | -5 | i | 21 | 9 | · | · | · | ·
C[C@@H]1COc2cc(N3CCCCC3)ccc2S(=O)(=O)N1 | · | · | · | 1 | 17 | · | · | · | ·
CCN(CC)S(=O)(=O)c1ccc(C(=O)NCCSc2c[nH]c3ccccc23)cc1 | -24 | 2 | i | 55* | 86* | 1 | 3 | 16 | 17
